Data as given in ChEMBL document CHEMBL4765453, “Phenanthrolinic analogs of quinolones show antibacterial activity against M. tuberculosis” (Eur J Med Chem, 2020).
In brackets after ≈: the same amount, converted by molar mass.

Columns and labels:
[1] = tested on: Mycobacterium tuberculosis; assay: Antitubercular activity against Mycobacterium tuberculosis H37Rv measured after 7 days by resazurin microtiter assay; format: functional; settings: 168 h, time 7 day
How it was run: (§1)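 Resazurin microtiter assay with two-fold drug dilutions in complete 7H9 broth. Exponential-phase cells are diluted to a final OD600 of 0.005 in 7H9 without Tween. Incubation is 7 days at 37°C, then 0.01% resazurin is added and plates are held 24 h more. MIC is the lowest concentration preventing the blue-to-pink change. Each MIC is determined three times in duplicate experiments.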

[2] = Solubility of compound in water; format: physicochemical; settings: buffer
Staphylococcus aureus = assay: Antibacterial activity against Staphylococcus aureus measured after 7 days by resazurin microtiter assay; format: functional; settings: 168 h, time 7 day
Enterobacter cloacae = assay: Antibacterial activity against Enterobacter cloacae measured after 7 days by resazurin microtiter assay; format: functional; settings: 168 h, time 7 day
[3] = tested on: Mycobacterium tuberculosis; assay: Antitubercular activity against Mycobacterium tuberculosis H37Rv infected in human macrophages assessed as intracellular bacterial load at 2 times MIC measured after 6 days (reference value: 5.57 to 6.43 logCFU/ml); format: functional, Macrophage; settings: time 6 day
Vero = assay: Cytotoxicity against African green monkey Vero cells assessed as reduction in cell viability measured after 24 to 48 hrs by Celltiter-glo assay; format: cell-based, Chlorocebus sabaeus; settings: for Activity: chlorocebus sabaeus, vero, time 24-48 hrs
How it was run: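 Vero cells are grown in DMEM with 10% FBS and seeded at 25000 cells/well. Compound is added at 1% final DMSO, with 24 and 48 h incubation. ATP is read by CellTiter-Glo luminescence. IC50 is the concentration giving a 50% drop in ATP signal versus the DMSO control.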

Klebsiella aerogenes = assay: Antibacterial activity against Enterobacter aerogenes measured after 7 days by resazurin microtiter assay; format: functional; settings: 168 h, time 7 day
Macrophage = assay: Cytotoxicity against human macrophages assessed as reduction in cell viability measured after 6 days by Celltiter-glo assay; format: cell-based; settings: 144 h; for Activity: human, macrophage, time 6 day
How it was run: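 Infected human macrophages, with or without drug, are incubated 6 days. Viability is checked by visual inspection and by CellTiter-Glo ATP luminescence.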

[4] = tested on: Mycolicibacterium smegmatis; assay: Antibacterial activity against Mycobacterium smegmatis measured after 7 days by resazurin microtiter assay; format: functional; settings: 168 h, time 7 day; how it was run: as §1
Mycobacterium marinum = assay: Antibacterial activity against Mycobacterium marinum measured after 7 days by resazurin microtiter assay; format: functional; settings: 168 h, time 7 day; how it was run: as §1
Acinetobacter baumannii = assay: Antibacterial activity against Acinetobacter baumannii measured after 7 days by resazurin microtiter assay; format: functional; settings: 168 h, time 7 day
[5] = tested on: Mycobacterium tuberculosis; assay: Antitubercular activity against Mycobacterium tuberculosis H37Rv infected in human macrophages assessed as intracellular bacterial load at 4 times MIC measured after 6 days (reference value: 5.57 to 6.43 logCFU/ml); format: functional, Macrophage; settings: time 6 day
[6] = tested on: Mycobacterium tuberculosis; assay: Antitubercular activity against Mycobacterium tuberculosis H37Rv infected in human macrophages assessed as intracellular bacterial load at MIC measured after 6 days (reference value: 5.57 to 6.43 logCFU/ml); format: functional, Macrophage; settings: time 6 day
Klebsiella pneumoniae = assay: Antibacterial activity against Klebsiella pneumoniae measured after 7 days by resazurin microtiter assay; format: functional; settings: 168 h, time 7 day
Mycolicibacterium aurum = assay: Antibacterial activity against Mycobacterium aurum measured after 7 days by resazurin microtiter assay; format: functional; settings: 168 h, time 7 day; how it was run: as §1
[7] = tested on: Mycobacterium tuberculosis; assay: Antitubercular activity against Mycobacterium tuberculosis H37Rv infected in human macrophages assessed as intracellular bacterial load at 0.5 MIC measured after 6 days (reference value: 5.57 to 6.43 logCFU/ml); format: functional, Macrophage; settings: time 6 day
Pseudomonas aeruginosa = assay: Antibacterial activity against Pseudomonas aeruginosa measured after 7 days by resazurin microtiter assay; format: functional; settings: 168 h, time 7 day
[8] = tested on: Mycobacterium tuberculosis; assay: Antitubercular activity against Mycobacterium tuberculosis XDR measured after 7 days by resazurin microtiter assay; format: functional; settings: 168 h, time 7 day; how it was run: as §1

CCOC(=O)c1c[nH]c2c(ccc3ccc[n+]([O-])c32)c1=O
MIC90 [1]: 204 µM (≈ 58 µg/mL) | solubility [2]: Insoluble

CCn1cc(C(=O)Nc2ccccc2)c(=O)c2cc([N+](=O)[O-])c3cccnc3c21
MIC90 [1]: 275 µM (≈ 107 µg/mL) | solubility [2]: Insoluble

O=C(O)c1c[nH]c2c(ccc3cccnc32)c1=O
MIC90 [1]: 112 µM (≈ 27 µg/mL) | solubility [2]: Insoluble

Cn1cc(C(N)=O)c(=O)c2cc([N+](=O)[O-])c3cccnc3c21
MIC90 [1]: 1.4 µM (≈ 0.418 µg/mL) | solubility [2]: Insoluble

CCn1cc(C(=O)O)c(=O)c2ccc3cccnc3c21
MIC90 [1]: 47.1 µM (≈ 12.6 µg/mL) | solubility [2]: Insoluble

CCn1cc(C(=O)O)c(=O)c2cc(Br)c3cccnc3c21
MIC90 [1]: 9.39 µM (≈ 3.26 µg/mL) | solubility [2]: Insoluble

CCn1cc(C(=O)O)c(=O)c2cc([N+](=O)[O-])c3cccnc3c21
MIC90 (Staphylococcus aureus): 10.7 µM (≈ 3.34 µg/mL) | MIC90 [1]: 5.84 µM (≈ 1.83 µg/mL) | MIC90 (Enterobacter cloacae): > 275 µM | Activity [3]: 3.21 log10CFU/ml | Activity (Vero): Non-Toxic | MIC90 (Klebsiella aerogenes): 42.7 µM (≈ 13.4 µg/mL) | Activity (Macrophage): Non-Toxic | MIC90 [4]: 21.4 µM (≈ 6.69 µg/mL) | MIC90 (Mycobacterium marinum): 1.3 µM (≈ 0.407 µg/mL) | solubility [2]: Insoluble | MIC90 (Acinetobacter baumannii): 93.4 µM (≈ 29.2 µg/mL) | Activity [5]: 3.24 log10CFU/ml | Activity [6]: 3.69 log10CFU/ml | MIC90 (Klebsiella pneumoniae): > 275 µM | MIC90 (Mycolicibacterium aurum): 10.7 µM (≈ 3.34 µg/mL) | Activity [7]: 4.19 log10CFU/ml | MIC90 (Pseudomonas aeruginosa): > 100 µM

CCn1cc(C(N)=O)c(=O)c2cc([N+](=O)[O-])c3cccnc3c21
MIC90 [1]: 1.25 µM (≈ 0.39 µg/mL) | solubility [2]: Insoluble

CCOC(=O)c1cn(C)c2c(cc(Br)c3cccnc32)c1=O
MIC90 [1]: 290 µM (≈ 105 µg/mL) | solubility [2]: Insoluble

CCn1cc(C(=O)Nc2ccccc2)c(=O)c2ccc3cccnc3c21
MIC90 [1]: 312 µM (≈ 107 µg/mL) | solubility [2]: Insoluble

COc1c(N2C[C@@H]3CCCN[C@@H]3C2)c(F)cc2c(=O)c(C(=O)O)cn(C3CC3)c12 [MOXIFLOXACIN]
MIC90 [1]: 0.77 µM (≈ 0.309 µg/mL) | Activity [3]: 3.93 log10CFU/ml | MIC90 [8]: 6.16 µM (≈ 2.47 µg/mL) | Activity [5]: 2.54 log10CFU/ml | Activity [6]: 3.77 log10CFU/ml | Activity [7]: 4.02 log10CFU/ml

CCOC(=O)c1cn(CC)c2c(cc(Cl)c3cccnc32)c1=O
MIC90 [1]: 166 µM (≈ 55 µg/mL) | solubility [2]: Insoluble

CCOC(=O)c1cn(C)c2c(cc(N)c3cccnc32)c1=O
MIC90 [1]: 92.1 µM (≈ 27.4 µg/mL) | solubility [2]: Insoluble

CCn1cc(C(=O)O)c(=O)c2ccc(C)nc21 [NALIDIXIC ACID]
MIC [1]: > 50 µM

CCOC(=O)c1cn(CC)c2c(ccc3cccnc32)c1=O
MIC90 [1]: 170 µM (≈ 50.3 µg/mL) | solubility [2]: Insoluble

CCOC(=O)c1c[nH]c2c(ccc3c([N+](=O)[O-])cc[n+]([O-])c32)c1=O
MIC90 [1]: 39.5 µM (≈ 13 µg/mL) | solubility [2]: Insoluble

CO[C@H]1/C=C/O[C@@]2(C)Oc3c(C)c(O)c4c(O)c(c(/C=N/N5CCN(C)CC5)c(O)c4c3C2=O)NC(=O)/C(C)=C\C=C\[C@H](C)[C@H](O)[C@@H](C)[C@@H](O)[C@@H](C)[C@H](OC(C)=O)[C@@H]1C [RIFAMPIN]
MIC90 [1]: 0.76 µM (≈ 0.625 µg/mL)

Cn1cc(C(=O)NN)c(=O)c2cc([N+](=O)[O-])c3cccnc3c21
MIC90 [1]: 20.8 µM (≈ 6.51 µg/mL) | solubility [2]: Insoluble

CCOC(=O)c1cn(C)c2c(cc(Cl)c3cccnc32)c1=O
MIC90 [1]: 329 µM (≈ 104 µg/mL) | solubility [2]: Insoluble

CCOC(=O)c1cn(CC)c2c(cc([N+](=O)[O-])c3cccnc32)c1=O
MIC90 (Staphylococcus aureus): 19.6 µM (≈ 6.69 µg/mL) | MIC90 [1]: 4.99 µM (≈ 1.7 µg/mL) | MIC90 (Enterobacter cloacae): > 275 µM | Activity [3]: 3.1 log10CFU/ml | Activity (Vero): Non-Toxic | MIC90 (Klebsiella aerogenes): 314 µM (≈ 107 µg/mL) | Activity (Macrophage): Non-Toxic | MIC90 [4]: > 100 µM | MIC90 (Mycobacterium marinum): 0.61 µM (≈ 0.208 µg/mL) | solubility [2]: Insoluble | MIC90 [8]: 4.99 µM (≈ 1.7 µg/mL) | MIC90 (Acinetobacter baumannii): > 100 µM | Activity [5]: 3 log10CFU/ml | Activity [6]: 3.59 log10CFU/ml | MIC90 (Klebsiella pneumoniae): > 275 µM | MIC90 (Mycolicibacterium aurum): > 100 µM | Activity [7]: 4.42 log10CFU/ml | MIC90 (Pseudomonas aeruginosa): > 100 µM

CCOC(=O)c1cn(CC)c2c(cc(Br)c3cccnc32)c1=O
MIC90 [1]: 318 µM (≈ 119 µg/mL) | solubility [2]: Insoluble

CCOC(=O)c1cn(C)c2c(cc([N+](=O)[O-])c3cccnc32)c1=O
MIC90 (Staphylococcus aureus): > 275 µM | MIC90 [1]: 1.21 µM (≈ 0.396 µg/mL) | MIC90 (Enterobacter cloacae): > 275 µM | Activity [3]: 3.45 log10CFU/ml | IC50 (Vero; Chlorocebus sabaeus, Vero): > 50 µg/mL | MIC90 (Klebsiella aerogenes): 309 µM (≈ 101 µg/mL) | IC50 (Macrophage; Homo sapiens, Macrophage): > 50 µg/mL | MIC90 [4]: > 100 µM | MIC90 (Mycobacterium marinum): 0.15 µM (≈ 0.0491 µg/mL) | solubility [2]: Insoluble | MIC90 [8]: 1.21 µM (≈ 0.396 µg/mL) | MIC90 (Acinetobacter baumannii): > 100 µM | Activity [5]: 3.06 log10CFU/ml | Activity [6]: 3.63 log10CFU/ml | MIC90 (Klebsiella pneumoniae): > 275 µM | MIC90 (Mycolicibacterium aurum): > 100 µM | Activity [7]: 4.22 log10CFU/ml | MIC90 (Pseudomonas aeruginosa): > 100 µM

CCOC(=O)c1cn(C)c2c(ccc3cccnc32)c1=O
MIC90 [1]: 182 µM (≈ 51.5 µg/mL) | solubility [2]: Insoluble

CCOC(=O)c1c[nH]c2c(cc([N+](=O)[O-])c3cccnc32)c1=O
MIC90 [1]: 329 µM (≈ 103 µg/mL) | solubility [2]: Insoluble

Cn1cc(C(=O)O)c(=O)c2ccc3cccnc3c21
MIC90 [1]: 25.8 µM (≈ 6.56 µg/mL) | solubility [2]: Insoluble

CCOC(=O)c1cn(CC)c2c(cc(N)c3cccnc32)c1=O
MIC90 [1]: 41.9 µM (≈ 13 µg/mL) | solubility [2]: Insoluble

NCC[C@H](O)C(=O)N[C@@H]1C[C@H](N)[C@@H](O[C@H]2O[C@H](CN)[C@@H](O)[C@H](O)[C@H]2O)[C@H](O)[C@H]1O[C@H]1O[C@H](CO)[C@@H](O)[C@H](N)[C@H]1O [AMIKACIN]
MIC90 [1]: 1.83 µM (≈ 1.07 µg/mL) | MIC90 [4]: 0.46 µM (≈ 0.269 µg/mL) | MIC90 (Mycobacterium marinum): 3.66 µM (≈ 2.14 µg/mL) | MIC90 (Acinetobacter baumannii): 14.6 µM (≈ 8.57 µg/mL) | MIC90 (Mycolicibacterium aurum): 1.83 µM (≈ 1.07 µg/mL) | MIC90 (Pseudomonas aeruginosa): 3.66 µM (≈ 2.14 µg/mL)

CCOC(=O)c1c[nH]c2c(ccc3cccnc32)c1=O
MIC90 [1]: 24 µM (≈ 6.44 µg/mL) | solubility [2]: Insoluble

CCn1cc(C(=O)NN)c(=O)c2cc([N+](=O)[O-])c3cccnc3c21
MIC90 [1]: 9.84 µM (≈ 3.22 µg/mL) | solubility [2]: Insoluble
